For experiment [1], the system named is CAKI-1. In words: In vitro growth inhibition of CAKI-1, Kidney carcinoma. The settings on record: Homo sapiens. It counts as functional, cell-based. The essentials: (§1)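 Human tumor lines screened in-house: KB, A549, MCF-7, CAKI-1 and SK-MEL-2. Read-out was SRB staining with absorbance at 562 nm.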
Another experiment deals with KB. In words: In vitro growth inhibition of KB, epidermoid carcinoma of the nasopharynx. It counts as functional, cell-based. The settings on record: Homo sapiens. The essentials: as §1
Experiment [2] relates to A549. In words: In vitro growth inhibition of A549, lung carcinoma. The class given is functional, cell-based. The conditions noted are these: Homo sapiens. Put shortly: as §1
The test system of a further experiment is MCF7. Kind of experiment: In vitro growth inhibition of MCF-7, breast adenocarcinoma. It counts as functional, cell-based. The conditions noted are these: Homo sapiens. The essentials: as §1
The test system of experiment [3] is SK-MEL-2. Kind of experiment: In vitro growth inhibition of SK-MEL-2, malignant melanoma. It counts as functional, cell-based. The settings on record: Homo sapiens. The essentials:
as §1

For experiment [4], the target named is T1, DNA topoisomerase 1 (Homo sapiens) (UniProt P11387).
T1 sequence (whole entry): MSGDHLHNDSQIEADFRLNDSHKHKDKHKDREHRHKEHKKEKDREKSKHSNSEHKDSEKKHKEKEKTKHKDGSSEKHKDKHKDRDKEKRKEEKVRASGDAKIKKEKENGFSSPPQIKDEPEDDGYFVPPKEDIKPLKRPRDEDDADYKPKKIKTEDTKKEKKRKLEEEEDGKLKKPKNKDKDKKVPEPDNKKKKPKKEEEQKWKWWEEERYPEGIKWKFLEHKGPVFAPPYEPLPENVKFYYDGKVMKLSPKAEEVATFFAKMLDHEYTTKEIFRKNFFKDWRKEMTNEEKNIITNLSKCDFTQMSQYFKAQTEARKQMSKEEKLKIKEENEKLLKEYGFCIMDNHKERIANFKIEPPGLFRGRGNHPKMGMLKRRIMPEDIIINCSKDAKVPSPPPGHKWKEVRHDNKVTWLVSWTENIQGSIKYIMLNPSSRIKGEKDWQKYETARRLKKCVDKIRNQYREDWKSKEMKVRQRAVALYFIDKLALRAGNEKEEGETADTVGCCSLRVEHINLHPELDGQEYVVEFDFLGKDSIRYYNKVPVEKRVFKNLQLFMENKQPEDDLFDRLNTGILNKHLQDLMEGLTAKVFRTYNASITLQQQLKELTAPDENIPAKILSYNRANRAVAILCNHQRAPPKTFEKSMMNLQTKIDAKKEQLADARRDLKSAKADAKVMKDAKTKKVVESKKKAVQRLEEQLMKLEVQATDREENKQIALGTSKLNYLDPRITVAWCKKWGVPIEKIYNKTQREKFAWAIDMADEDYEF
Kind of experiment: In vitro inhibitory activity at 100 uM against topoisomerase I measured as ATP-independent relaxation of supercoiled plasmid DNA compared to enzyme and DNA control.

Experiment [5] concerns the target T2, DNA topoisomerase II (Homo sapiens, UniProt P11388+Q02880). Kind of experiment: In vitro inhibitory activity at 100 uM against topoisomerase II measured as ATP-dependent unknotting of P4 DNA compared to enzyme and DNA control. It counts as protein assay.
For the next experiment, the target named is Tubulin. The class given is protein-complex assay.
In experiment [6] the test system is CAKI-1. In words: In vitro percent inhibition of CAKI-1, Kidney carcinoma. It counts as functional, Homo sapiens. More on the design: concentration or dose not given beside the values.
For experiment [7], the system named is SK-MEL-2. Kind of experiment: In vitro percent inhibition of SK-MEL-2 cells, malignant melanoma. It counts as functional, Homo sapiens. More on the design: concentration or dose not given beside the values.
Experiment [8] concerns the target T2, DNA topoisomerase II. Kind of experiment: In vitro activity against mammalian topoisomerase II measured as ATP-dependent unknotting of P4 DNA compared to enzyme and DNA control. The class given is protein assay. The essentials:
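Topo II inhibition read as ATP-dependent unknotting of P4 DNA, compared with enzyme-only and DNA-only control reactions.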

Experiment [9] has as its system A549. Kind of experiment: In vitro percent inhibition of A549, lung carcinoma. It counts as functional, Homo sapiens.

≈ marks a conversion by molar mass, not a printed value.

A word on the EC50: it is the midpoint of the concentration-response curve. Take `COc1cc2c(c(OC)c1OC)-c1ccc(OC)c(=O)cc1[C@@H](NC(C)=O)CC2` [COLCHICINE]: the concentration for a half-maximal effect (EC50) is 0.4 µg/mL (≈ 1 µM) in the experiment on CAKI-1 [1]; 0.002 µg/mL (≈ 0.00501 µM) with KB; 0.022 µg/mL (≈ 0.0551 µM) in the experiment with A549 [2]; more than 0.4 µg/mL in the experiment with MCF7; 0.008 µg/mL (≈ 0.02 µM) with SK-MEL-2 [3].
The term inhibition denotes the change of the read-out against control, counted positive when it falls. A word on the IC50: it is the concentration at which inhibition is half-maximal. `CSc1ccc2c(cc1=O)[C@@H](NC(=O)c1cccc([N+](=O)[O-])c1)CCc1cc(O)c(O)c(O)c1-2`: the values for the inhibition (in [4]; against DNA topoisomerase II [5]) were 0% and 100%, respectively. At Tubulin, this molecule came in with an IC50 of more than 40 µM.
What is called Inhibition is how much of the control response was suppressed. As to `Br.CSc1ccc2c(cc1=O)[C@@H](NC(=O)c1ccc(N)cc1)CCc1cc(O)c(O)c(O)c1-2`, the Inhibition with CAKI-1 [6] worked out at 37%; with SK-MEL-2 [7] it was 42%. Moreover, the EC50 in the experiment with CAKI-1 [1] is more than 19.5 µg/mL; with KB it was 4.8 µg/mL; with A549 [2], 9.7 µg/mL; in the experiment on MCF7, 10.7 µg/mL; in the experiment with SK-MEL-2 [3] it was more than 19.5 µg/mL. The molecule further gave an IC50 against Tubulin of more than 40 µM.
As for `CSc1ccc2c(cc1=O)[C@@H](NC(=O)c1ccc(CBr)cc1)CCc1cc(O)c(O)c(O)c1-2`, the inhibition in experiment [4] was 0%; against DNA topoisomerase II [5], 100%. On Tubulin, this molecule displayed an IC50 of more than 40 µM.
Turning to `CSc1ccc2c(cc1=O)[C@@H](NC(=O)C13CCC(C)(C(=O)O1)C3(C)C)CCc1cc(O)c(O)c(O)c1-2` (stereo partly drawn), the inhibition (in experiment [4]; at DNA topoisomerase II [5]) was 0% in each case. The molecule further showed an IC50 at Tubulin of more than 40 µM.
On DNA topoisomerase II [8], `COc1c(O)c(O)cc2c1-c1ccc(SC)c(=O)cc1[C@@H](NC(C)=O)CC2` displayed a 50% inhibitory concentration (IC50) of 38 µM.
Regarding `CSc1ccc2c(cc1=O)[C@@H](NC(=O)C13CC4CC(CC(C4)C1)C3)CCc1cc(O)c(O)c(O)c1-2`, the inhibition (in experiment [4]; at DNA topoisomerase II [5]) was 0% throughout. For the same molecule, the 50% inhibitory concentration (IC50) on Tubulin is more than 40 µM.
In the case of `CSc1ccc2c(cc1=O)[C@@H](NC(=O)c1ccccc1[N+](=O)[O-])CCc1cc(O)c(O)c(O)c1-2`, the inhibition was determined as 0% in experiment [4] and 100% at DNA topoisomerase II [5]. The molecule further registered an IC50 against Tubulin of more than 40 µM.
On to `CSc1ccc2c(cc1=O)[C@@H](NC(=O)c1ccc(N)cc1)CCc1cc(O)c(O)c(O)c1-2`, for which the inhibition in experiment [4] was determined as 0%; at DNA topoisomerase II [5] it was 100%.
With `CSc1ccc2c(cc1=O)[C@@H](NC(=O)c1cc([N+](=O)[O-])cc([N+](=O)[O-])c1)CCc1cc(O)c(O)c(O)c1-2`, the results for the inhibition (in experiment [4]; against DNA topoisomerase II [5]) were 0% and 100%, respectively. The molecule also showed an IC50 at Tubulin of more than 40 µM.
The matching figures for `CCCCCC(=O)N[C@H]1CCc2cc(O)c(O)c(O)c2-c2ccc(SC)c(=O)cc21`: 0%, 100% and more than 40 µM.
In the same order, the values of `CSc1ccc2c(cc1=O)[C@@H](NC(=O)c1ccc(Cl)cc1)CCc1cc(O)c(O)c(O)c1-2` are 0%, 100% and more than 40 µM.
In the same order, the values of `CSc1ccc2c(cc1=O)[C@@H](NC(=O)c1ccc(F)cc1)CCc1cc(O)c(O)c(O)c1-2` are 0%, 100% and more than 40 µM.
In the case of `COc1cc2c(c(O)c1O)-c1ccc(SC)c(=O)cc1[C@@H](NC(C)=O)CC2`, on DNA topoisomerase II [8], the IC50 is more than 150 µM.
Consider `CSc1ccc2c(cc1=O)[C@@H](NC(=O)c1ccc(NC(=O)C34CCC(C)(C(=O)O3)C4(C)C)cc1)CCc1cc(O)c(O)c(O)c1-2` (stereo partly drawn), for which the inhibition (in experiment [4]; against DNA topoisomerase II [5]) was 0% in each case. At Tubulin, this molecule yielded an IC50 of more than 40 µM.
For `CSc1ccc2c(cc1=O)[C@@H](NC(=O)c1cc(O)c(O)c(O)c1)CCc1cc(O)c(O)c(O)c1-2`, the Inhibition in the experiment on CAKI-1 [6] is on record as 29%; with SK-MEL-2 [7], 30%; in the experiment with A549 [9] it was 30%. Moreover, the EC50 was more than 9.6 µg/mL with CAKI-1 [1]; 9.6 µg/mL (≈ 19.9 µM) with KB; more than 9.6 µg/mL in the experiment with A549 [2]; 8.6 µg/mL (≈ 17.8 µM) in the experiment with MCF7; more than 9.6 µg/mL in the experiment with SK-MEL-2 [3]. The inhibition (in [4]; on DNA topoisomerase II [5]) was 100% throughout. In addition, the half-maximal inhibitory concentration (IC50) against Tubulin is more than 40 µM.

Source of the values: ChEMBL document CHEMBL1131236, “Antitumor agents. 185. Synthesis and biological evaluation of tridemethylthiocolchicine analogues as novel topoisomerase II inhibitors” (J Med Chem, 1998).
